Compound activity (PubChem)
MEX-5 binding: MEX-5 zinc finger RNA-binding disruptors – biochemical, C. elegans, fluorescence polarization, MLPCN library, primary screen; MEX-5/FITC-TCR2 RNA binding; stronger effect = lower value; activity score (negative = inhibition of binding), % at 10 µM; 300,000 compounds, 0.38% hits; AID 1832, 2009;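 active means inhibition past about -25% in most replicates, and total fluorescence under double the plate's negative control median, limit read from the data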;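 further: 0% = DMSO and -100% = 5 µM competing unlabeled TCR2 RNA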
RanGTP-Impb inh: inhibitors of RanGTP-importin-beta interaction, primary screen, biochemical, FRET, CFP-Ran, YFP-importin-beta, homogeneous; cell-free CFP-Ran/YFP-importin-beta FRET ratio; inhibition, % (no concentration beside the values); 300,000 compounds, 1.1% hits; Ran GTPase (GTP-bound) - importin-beta complex; AID 2216, 2009;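 active means more than half of the replicate wells show a fall in the fluorescence ratio signal beyond about 16%, limit read from the data, passing the limit was not always enough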;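 further: 0% = DMSO wells and 100% = Ran loaded with GDP instead of GTP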
Runt-CBFb FRET: inhibitors of RUNX1 Runt–CBFb binding, primary screen, biochemical, FRET, Cerulean-Runt, Venus-CBFb, uHTS. Runt-related transcription factor 1 (Homo sapiens) + Core-binding factor subunit beta …. Cerulean-Runt/Venus-CBFb FRET ratio 530/480, 1 h. inhibition, % at 20 µM. 220,000 compounds, 0.46% hits;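 active means inhibition over about 50% at 20 µM in the single-dose screen, limit read from the data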;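 further: 0% = DMSO wells and 100% = excess unlabeled CBFb competitor control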
Target sequence (Q01196 whole entry, looked up): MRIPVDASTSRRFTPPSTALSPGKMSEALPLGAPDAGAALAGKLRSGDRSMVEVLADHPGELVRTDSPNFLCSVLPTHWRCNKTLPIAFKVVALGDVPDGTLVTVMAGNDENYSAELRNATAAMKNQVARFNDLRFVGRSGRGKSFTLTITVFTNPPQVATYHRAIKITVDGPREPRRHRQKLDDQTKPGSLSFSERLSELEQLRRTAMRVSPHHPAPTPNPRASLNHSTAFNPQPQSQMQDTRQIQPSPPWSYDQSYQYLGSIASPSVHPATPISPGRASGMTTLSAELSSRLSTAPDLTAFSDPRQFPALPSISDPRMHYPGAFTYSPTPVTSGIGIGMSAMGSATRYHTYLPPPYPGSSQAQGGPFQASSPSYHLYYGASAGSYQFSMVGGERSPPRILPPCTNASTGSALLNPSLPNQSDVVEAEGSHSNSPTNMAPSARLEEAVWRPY
Target sequence (Q13951 whole entry, looked up): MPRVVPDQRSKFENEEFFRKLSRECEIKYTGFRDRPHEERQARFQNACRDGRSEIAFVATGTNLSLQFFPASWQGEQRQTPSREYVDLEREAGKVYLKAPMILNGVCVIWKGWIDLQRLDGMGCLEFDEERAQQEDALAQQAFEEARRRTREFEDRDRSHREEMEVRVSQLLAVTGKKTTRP
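Assay system: Cerulean-Runt domain / Medium: Tris 50 mM pH 7.5, KCl, K2SO4, 0.01% BSA / Timing: protein complex preformed 1 h, compound exposure 1 h, room temperature, dark / Measured by: FRET, excitation 422 nm, emission at 530 and 480 nm / Evaluation: loss of energy transfer signal / Control set: 5 µM unlabeled CBFb as full-inhibition high control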
EBV gp42 block: Epstein-Barr virus gp42 inhibitors, primary screen, biochemical, uHTS, fluorescence polarization. Glycoprotein 42 (Epstein-Barr virus (strain AG876)), Q1HVG2. Fluorescence polarization binding assay, mP read-out. inhibition, % (tested at 21.74 µM). 220,000 compounds, 0.42% hits. AID 1085, 2008; in the data active means inhibition above about 50%
Runt-SMMHC FRET: inhibitors of RUNX1 Runt–CBFb-SMMHC binding, primary screen, biochemical, FRET, Cerulean-Runt, Venus-CBFb-SMMHC, uHTS. Runt-related transcription factor 1 (Homo sapiens) + Core-binding factor subunit beta …. AID 1434, 2008. inhibition, % at 20 µM. 220,000 compounds, 0.74% hits. Cerulean-Runt/Venus-CBFb-SMMHC FRET ratio 530/480, 1 h;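 active means mean inhibition across duplicate retests at 20 µM reaching about 50%, limit read from the data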;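 further: 0% = DMSO wells and 100% = wells with excess untagged CBFb-SMMHC; inhibitors lower the FRET ratio by blocking Runt binding to CBFb-SMMHC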
LANA-H2B inh: blockers of LANA interaction with H2A/H2B – biochemical, FP readout, HTS, primary screen; Protein LANA1 (Human herpesvirus 8 type P (isolate GK18)), Q9QR71; inhibition, % (test concentration not listed); 320,000 compounds, 0.6% hits; AID 2629, 2010; cell-free LANA-H2A/H2B peptide, fluorescence polarization; in the data active means inhibition mostly above about 10%, no sharp cut-off; inactive means mostly below about 6.7%
Active calls of the source: *; ! = not confirmed by another sample. Rows were chosen to be rich in hits. Some 2.4% of all compounds tested hit in one or more screens of this group.

What do the screens show for `Cc1cc(NC(=O)CN2CCCC2c2nc3ccccc3s2)no1` (stereo not drawn)?
MEX-5 binding: 2; RanGTP-Impb inh: inconclusive; Runt-CBFb FRET: -2; EBV gp42 block: -17; Runt-SMMHC FRET: 0; LANA-H2B inh: 15*

What do the screens show for `CCN1C(=O)S/C(=C/c2c(OCc3ccc(C(=O)O)cc3)ccc3ccccc23)C1=O`?
Runt-CBFb FRET: -7; EBV gp42 block: 4; Runt-SMMHC FRET: -14; LANA-H2B inh: 119*

Results for Cc1c(NC(=S)N/N=C/c2ccc(N(C)C)cc2)c(=O)n(-c2ccccc2)n1C ?
MEX-5 binding: 2; RanGTP-Impb inh: 8; Runt-CBFb FRET: 24; EBV gp42 block: -13; Runt-SMMHC FRET: 62*; LANA-H2B inh: 1

Results for NC(=O)CC1C(=O)N(c2ccccc2)C(=S)N1NC(=O)c1ccccc1 (stereo not drawn) ?
MEX-5 binding: 2; RanGTP-Impb inh: -5; LANA-H2B inh: 1

Results for COc1cccc(N=Nc2c(=O)[nH]n3c(=O)cc(C)[nH]c23)c1 ?
MEX-5 binding: -32*; RanGTP-Impb inh: -3; Runt-CBFb FRET: -6; EBV gp42 block: -6; Runt-SMMHC FRET: -9; LANA-H2B inh: 3

What do the screens show for `CC1CN(C2CC(C)(C)NC(C)(C)C2)CCC1=O` (stereo not drawn)?
MEX-5 binding: -48*; RanGTP-Impb inh: inconclusive; Runt-CBFb FRET: 2; EBV gp42 block: -30; Runt-SMMHC FRET: 3; LANA-H2B inh: 2

How did C[C@]12CC[C@@H]3c4cc(O)c(O)cc4CC[C@H]3[C@@H]1CC[C@@H]2O do in these assays?
MEX-5 binding: -8; RanGTP-Impb inh: -4; Runt-CBFb FRET: 26; EBV gp42 block: -17; Runt-SMMHC FRET: 57; LANA-H2B inh: 29*

How did CNc1nc(SCc2ccccc2Cl)nc2c1CCCC2 do in these assays?
MEX-5 binding: 1; RanGTP-Impb inh: 2; Runt-CBFb FRET: 0; EBV gp42 block: -19; Runt-SMMHC FRET: -3; LANA-H2B inh: -2

How did CC(=O)Oc1ccc(N2C(=O)C3C(C2=O)C2C=CC3C23CC3)cc1[N+](=O)[O-] (stereo not drawn) do in these assays?
MEX-5 binding: -2; RanGTP-Impb inh: 2; Runt-CBFb FRET: 0; EBV gp42 block: 9; Runt-SMMHC FRET: -9; LANA-H2B inh: 11*

Results for CNc1c([N+](=O)[O-])cnn1-c1cccc(Cl)n1 ?
MEX-5 binding: -3; RanGTP-Impb inh: -1; Runt-CBFb FRET: 1; EBV gp42 block: -9; Runt-SMMHC FRET: -9; LANA-H2B inh: 4

What do the screens show for `COc1cc(C(=O)NCc2nnc(SCC(=O)Nc3nccs3)o2)cc(OC)c1OC`?
MEX-5 binding: -2; RanGTP-Impb inh: -3; Runt-CBFb FRET: 2; EBV gp42 block: -2; Runt-SMMHC FRET: 1; LANA-H2B inh: 1

How did CCOC(=O)N(C)S(=O)(=O)c1ccccc1[N+](=O)[O-] do in these assays?
MEX-5 binding: -2; RanGTP-Impb inh: 8; Runt-CBFb FRET: -4; EBV gp42 block: -5; Runt-SMMHC FRET: -2; LANA-H2B inh: 1

What do the screens show for `C[C@H](NC(=O)C1CC(=O)N(c2ccc3c(c2)OCCO3)C1)C(=O)N1CCCCC1` (stereo partly drawn)?
MEX-5 binding: 0; RanGTP-Impb inh: -3; LANA-H2B inh: 16*

What do the screens show for `Cc1c(Cc2ccccc2)c(=O)oc2cc(O)cc(O)c12`?
MEX-5 binding: 2; RanGTP-Impb inh: 4; Runt-CBFb FRET: 24; EBV gp42 block: 6; Runt-SMMHC FRET: 63*; LANA-H2B inh: 6

Results for CC(=O)Nc1nc2n(n1)C(c1ccccc1)C=C(c1ccccc1)N2 (stereo not drawn) ?
MEX-5 binding: -1; RanGTP-Impb inh: -9; Runt-CBFb FRET: -64; EBV gp42 block: 32; Runt-SMMHC FRET: 38; LANA-H2B inh: 9

How did CN1/C(=C/C=C(C#N)C#N)C(C)(C)c2ccccc21 do in these assays?
MEX-5 binding: -87*; RanGTP-Impb inh: 2; Runt-CBFb FRET: -222; EBV gp42 block: 54*; Runt-SMMHC FRET: -47; LANA-H2B inh: 8

What do the screens show for `Cc1cc2c(c(=O)n1CCCn1ccnc1)C(c1ccco1)C(C#N)=C(N)O2` (stereo not drawn)?
MEX-5 binding: 7; RanGTP-Impb inh: 5; Runt-CBFb FRET: 46; EBV gp42 block: -13; Runt-SMMHC FRET: 108*; LANA-H2B inh: 0

Results for Cc1ccc(C(C)C)c(OCCNCCc2ccccc2)c1 ?
MEX-5 binding: 0; RanGTP-Impb inh: 3; LANA-H2B inh: -4

How did C=CCn1c2ccccc2c(=O)c2cc(C#Cc3ccsc3)ccc21 do in these assays?
MEX-5 binding: -4; RanGTP-Impb inh: 24*; LANA-H2B inh: 2

Results for COc1ccc(N2CCN(C(=O)c3oc4ccccc4c3C)CC2)cc1 ?
RanGTP-Impb inh: -4; Runt-CBFb FRET: -3; EBV gp42 block: 7; Runt-SMMHC FRET: 1; LANA-H2B inh: -1

Results for Cc1c(C)c2ccc(OCC(=O)N[C@@H](Cc3ccccc3)C(=O)O)cc2oc1=O ?
MEX-5 binding: 1; RanGTP-Impb inh: 5; LANA-H2B inh: -6

What do the screens show for `O=C(O)C1=C[C@H](c2ccc(F)cc2)C[C@H](OCCCCO)O1`?
MEX-5 binding: 2; RanGTP-Impb inh: 4; Runt-CBFb FRET: 0; EBV gp42 block: -8; Runt-SMMHC FRET: 0; LANA-H2B inh: 0

Results for Cn1c(SCC(=O)c2ccccc2)nc2cccnc21 ?
MEX-5 binding: -1; RanGTP-Impb inh: -1; Runt-CBFb FRET: -1; EBV gp42 block: -9; Runt-SMMHC FRET: -4; LANA-H2B inh: 98*

How did CCCc1cc(=O)n2[nH]c(NCc3ccc(OC)cc3)nc2n1 do in these assays?
MEX-5 binding: -1; RanGTP-Impb inh: inconclusive; Runt-CBFb FRET: 2; EBV gp42 block: -12; Runt-SMMHC FRET: -4; LANA-H2B inh: 0

How did CCN(CC)c1ccc(SS(=O)(=O)O)cc1 do in these assays?
MEX-5 binding: -4; RanGTP-Impb inh: -1; Runt-CBFb FRET: 22; EBV gp42 block: -24; Runt-SMMHC FRET: -2; LANA-H2B inh: 35*!

Results for COCCCNc1nc2nonc2nc1N1CCN(Cc2cccc(C)c2)CC1 ?
MEX-5 binding: -10; RanGTP-Impb inh: 0; Runt-CBFb FRET: 24; EBV gp42 block: 41; Runt-SMMHC FRET: 82*; LANA-H2B inh: -2

How did Cc1cccc(C)c1OCc1cc(C(=O)NC2CCC(O)CC2)no1 (stereo not drawn) do in these assays?
MEX-5 binding: -2; RanGTP-Impb inh: -1; LANA-H2B inh: 21*
